The text below walks through data of article PMC10329961 (Advances in Therapy, 2023).

Structures can show the parent of a compound that is named as a salt.

The subject of one data set is healthy adult men. The data set can be described thus: Adverse events. It is filed as in vivo, human. The note with it: 8-day twice-daily instillation. In a few lines:
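Healthy adult men, 3 × 3 crossover: three 8-day phases separated by drug-free intervals of at least 5 days. One drop of test eye drop was given in both eyes twice daily (09:00, 21:00), with morning dose only on day 8. Subjects were inpatients from day −1 to day 9. AEs and ADRs were tallied as number and percentage of subjects.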

Data set [1] has as its system corneal endothelial cells. The format is in vivo, human. The conditions noted are these: after instillation, days 1 and 8; none developed grade 3.
A further data set has as its system healthy volunteers. The note with it: cited from earlier work; for pupil diameter after single instillation: healthy subjects, ref 37 (Lee et al.).
Data set [2] has as its system palpebral and bulbar conjunctivae. The data set is described as follows: Palpebral and bulbar conjunctival hyperemia grading by slit lamp microscope. It is filed as in vivo, human. The note with it: day 1, score – = 0, + = 1, 2+ = 2, 3+ = 3; for palpebral conjunctival hyperemia mean ± SD grade score: administration phase 1. In a few lines:
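Conjunctival hyperemia was graded: – no or physiologic findings; + several vasodilatations; 2+ multiple or limbal vasodilatation; 3+ whole conjunctiva. Change from baseline per phase was averaged over both eyes and analysed by marginal model, n = 17–18.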

For data set [3], the system named is healthy adults and patients with glaucoma. The note with it: cited from earlier work.

Turning to `Brc1c(NC2=NCCN2)ccc2nccnc12` [brimonidine, brimonidine tartrate], in the data set with healthy adult men, the “subjects with ADRs” value is listed as 58.8%, the “subjects with AEs” value amounted to 70.6%, the “subjects with conjunctival hyperemia as ADR” value was 47.1% and the “subjects with conjunctival hyperemia as AE” value is listed as 58.8%. Also, the “morphologic changes in corneal endothelial cells (grade)” value in data set [1] is listed as “No morphologic changes”. In addition, in the data set with healthy volunteers, the “pupil diameter after single instillation” value was “significantly decreased”. Further, the effect on pupil result with healthy volunteers (healthy volunteers) is reported as “moderate miotic effect”.

Take `C[C@H]1CNCCCN1S(=O)(=O)c1cccc2cncc(F)c12` [ripasudil, ripasudil hydrochloride hydrate]: in the data set on healthy adult men, the “subjects with ADRs” value worked out at 100.0%, the “subjects with AEs” value is listed as 100.0%, the “subjects with conjunctival hyperemia as ADR” value was 100.0% and the “subjects with conjunctival hyperemia as AE” value is given as 100.0%. For the same compound, the “palpebral conjunctival hyperemia mean ± SD grade score” value in data set [2] (15 min post-instillation) is recorded as 1.4 ± 0.6. Further, in data set [2] (1 h post-instillation), the “palpebral conjunctival hyperemia mean ± SD grade score” value was 0.9 ± 0.7 and the “bulbar conjunctival hyperemia mean ± SD grade score” value was 0.9 ± 0.5. Besides, the “morphologic changes in corneal endothelial cells (grade)” value in data set [1] was “grade 1 or 2”. For the same compound, in data set [3], the “time of peak of transient conjunctival hyperemia after instillation” value was 5 to 15 min. For the same compound, the “pupil diameter after single instillation” value with healthy volunteers is “no change in pupil diameter”.
